Here are results for 17 compounds from ChEMBL document CHEMBL4041529, “Structure-Guided Design of EED Binders Allosterically Inhibiting the Epigenetic Polycomb Repressive Complex 2 (PRC2) Methyltransferase” (J Med Chem, 2017).

For data set [1], the target named is T1, Polycomb protein EED (Homo sapiens, UniProt O75530). Description: Inhibition of EED in human G401 cells assessed as reduction in H3K27 methylation measured after 48 hrs by ELISA method. In kind it is cell-based. In outline:
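G-401 rhabdoid cells at 37 °C, 5% CO2 were seeded, grown 24 h, then given serial dilutions for 48 h against a matched DMSO control. Cells were PBS-washed, lysed in 0.4 N HCl for 30 min at 4 °C and neutralized. Lysate was coated overnight at 4 °C, blocked with TBST/5% BSA, then probed with antibody and ECL. H3K27Me3 was normalized to H3, and IC50 came from a dose-response fit.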
(In an ELISA, binding on a coated surface is turned into a signal by an enzyme label.)

Data set [2] concerns the target T1, Polycomb protein EED. Nature of the data set: Inhibition of human PRC2-EED (76 to 441 residues) expressed in Escherichia coli BL21 (DE3) using histone H3[21 to 44, K27MeO] as substrate and SAM as co-factor measured after 2 hrs by LC-MS/MS method.
In data set [3] the target is T1, Polycomb protein EED. Nature of the data set: Binding affinity to human methionine-13Cepsilon-methyl labeled PRC2-EED (76 to 441 residues) expressed in Escherichia coli BL21 (DE3) by 2D NMR method. In outline:
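2D [13C,1H]-HSQC at 600 MHz, 296 K, on 40 μM selectively methionine-13Cε-methyl-labeled EED76–441 in 25 mM d-Tris pH 8, 150 mM NaCl, 2 mM d-DTT, 10% D2O. The protein was titrated with increasing ligand, and KD was derived from the chemical shift perturbations.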

A short description of data set [4]: Dissociation constant, pKa of the compound by electrophoresis/potentiometric method. In kind it is physicochemical.
The next data set concerns Pfeiffer. Nature of the data set: Antiproliferative activity against human Pfeiffer cells harboring EZH2 mutant measured after 6 days by CellTiter-Glo assay. It is filed as functional, cell-based. The settings on record: for EC50: 144 h. In outline:
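Exponentially growing Pfeiffer B-lymphocyte cells were exposed to compound for 6 days. Growth was read by CellTiter-Glo luminescence. Percent inhibition was taken versus a DMSO control, and IC50 was obtained by curve fitting.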
In general terms: In ATP-based viability assays light output follows the ATP content of the culture.

In general, IC50 refers to the midpoint of a concentration-inhibition curve. For orientation: Kd means the concentration at which binding is half-saturated. Read a low Kd as tighter binding. By pKa is commonly meant the pH at which an ionisable group is half protonated. Low values mean a group that gives up its proton readily, high ones a group that holds its proton tightly. As usually defined, the EC50 is the concentration at which the effect is half-maximal. Read a high EC50 as a need for much substance.

T1 sequence (O75530 whole entry): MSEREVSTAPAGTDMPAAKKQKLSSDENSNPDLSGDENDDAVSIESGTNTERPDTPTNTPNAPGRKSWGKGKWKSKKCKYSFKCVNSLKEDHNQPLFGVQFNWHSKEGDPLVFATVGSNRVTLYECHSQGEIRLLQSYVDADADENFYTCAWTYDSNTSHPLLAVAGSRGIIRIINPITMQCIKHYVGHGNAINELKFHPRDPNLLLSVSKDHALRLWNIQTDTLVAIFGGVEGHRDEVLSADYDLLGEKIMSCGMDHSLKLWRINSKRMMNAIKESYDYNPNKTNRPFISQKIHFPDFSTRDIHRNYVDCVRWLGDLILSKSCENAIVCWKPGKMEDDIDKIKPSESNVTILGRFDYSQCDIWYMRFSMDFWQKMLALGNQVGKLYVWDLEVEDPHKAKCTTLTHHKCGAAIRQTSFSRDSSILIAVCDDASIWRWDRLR

Take `N=C(N)N1CCCC(Cc2cccc3ccoc23)C1` (centres undefined): the 50% inhibitory concentration (IC50) at Polycomb protein EED [1] was 2.5 µM; at Polycomb protein EED [2] it was 2.8 µM.

`COc1cccc(CC2CCCNC2)c1` (centres undefined): the Kd at Polycomb protein EED [3] was found to be 32 µM. In data set [4], this compound displayed a pKa of 9.9. Also, inhibition against Polycomb protein EED [2] was half-maximal at 95 µM (IC50).

`c1cc(CC2CCCNC2)c2ccoc2c1` (centres undefined) returned a pKa in data set [4] of 9.8. The midpoint of inhibition on Polycomb protein EED [2], the IC50, lay at 40 µM.

As for `N=C(N)N1CCCC(Cc2cccc3c2OCO3)C1` (centres undefined), the half-inhibitory concentration (IC50) was 1.6 µM at Polycomb protein EED [1] and 3.9 µM at Polycomb protein EED [2]. For the same compound, the pKa in data set [4] is greater than 11.

For `COc1ccc(F)c(CC2CCc3c(C(C)C)nc(N)n3C2)c1` (centres undefined), in the data set on Pfeiffer, the EC50 was determined as 4.4 µM. Moreover, the IC50 came to 2.9 µM on Polycomb protein EED [1] and 1.3 µM against Polycomb protein EED [2].

In turn, `CC(C)c1nc(N)n2c1CCC(Cc1ccccc1F)C2` (centres undefined) came in with an IC50 against Polycomb protein EED [2] of 7.9 µM.

Turning to `N=C(N)N1CCCC(Cc2cccc3occc23)C1` (centres undefined), the IC50 on Polycomb protein EED [1] amounted to 2.5 µM; at Polycomb protein EED [2] it was 2.1 µM. In data set [4], this compound gave a pKa greater than 11.

As to `c1cc(CC2CCCNC2)c2occc2c1` (centres undefined), half-maximal inhibition against Polycomb protein EED [2] (IC50) required 95 µM.

For `Nc1ncc2n1CC(Cc1cccc3c1OCO3)CC2` (centres undefined), the IC50 at Polycomb protein EED [1] amounted to 1 µM; at Polycomb protein EED [2] it was 1.3 µM. The pKa in data set [4] is 9.2.

On to `c1cc(CC2CCCNC2)c2c(c1)OCO2` (centres undefined), for which, on Polycomb protein EED [2], half-maximal inhibition (IC50) was put at 35 µM.

For the compound `COc1ccc(CC2CCCNC2)cc1` (centres undefined), the 50% inhibitory concentration (IC50) on Polycomb protein EED [2] is greater than 500 µM.

On Polycomb protein EED [2], `c1ccc(CC2CCCNC2)cc1` (centres undefined) returned an IC50 greater than 500 µM.

As to `CC(C)c1nc(N)n2c1CCC(Cc1cccc3c1OCO3)C2` (centres undefined), the Activity result in the data set on Pfeiffer is “Dose-dependent effect”. The same compound gave an EC50 with Pfeiffer of 3.4 µM. In addition, the results for the IC50 on Polycomb protein EED [1] and on Polycomb protein EED [2] were 2 µM and 0.43 µM, respectively.

Regarding `Nc1ncc2n1CC(Cc1cccc3occc13)CC2` (centres undefined), the results for the IC50 at Polycomb protein EED [1] and against Polycomb protein EED [2] were 12.4 µM and 2.7 µM, respectively.

As to `COc1cc(CC2CCCNC2)ccc1F` (centres undefined), the IC50 at Polycomb protein EED [2] is 119 µM.

Regarding `COc1cccc(CC2CCCN(C(=N)N)C2)c1` (centres undefined), the pKa in data set [4] is greater than 11. Further, it took 43 µM to reach half-maximal inhibition against Polycomb protein EED [2] (IC50).

On Polycomb protein EED [2], `NC(=O)N1CCCC(Cc2cccc3ccoc23)C1` (centres undefined) showed an IC50 of 174 µM.
